From ChEMBL document CHEMBL1124505, “Inhibition of aminopeptidases by peptides containing ketomethylene and hydroxyethylene amide bond replacements” (J Med Chem, 1989) come the findings set out here.

Test [1] deals with T1, Aminopeptidase B (Rattus norvegicus, UniProt O09175).
T1 sequence (O09175 whole entry): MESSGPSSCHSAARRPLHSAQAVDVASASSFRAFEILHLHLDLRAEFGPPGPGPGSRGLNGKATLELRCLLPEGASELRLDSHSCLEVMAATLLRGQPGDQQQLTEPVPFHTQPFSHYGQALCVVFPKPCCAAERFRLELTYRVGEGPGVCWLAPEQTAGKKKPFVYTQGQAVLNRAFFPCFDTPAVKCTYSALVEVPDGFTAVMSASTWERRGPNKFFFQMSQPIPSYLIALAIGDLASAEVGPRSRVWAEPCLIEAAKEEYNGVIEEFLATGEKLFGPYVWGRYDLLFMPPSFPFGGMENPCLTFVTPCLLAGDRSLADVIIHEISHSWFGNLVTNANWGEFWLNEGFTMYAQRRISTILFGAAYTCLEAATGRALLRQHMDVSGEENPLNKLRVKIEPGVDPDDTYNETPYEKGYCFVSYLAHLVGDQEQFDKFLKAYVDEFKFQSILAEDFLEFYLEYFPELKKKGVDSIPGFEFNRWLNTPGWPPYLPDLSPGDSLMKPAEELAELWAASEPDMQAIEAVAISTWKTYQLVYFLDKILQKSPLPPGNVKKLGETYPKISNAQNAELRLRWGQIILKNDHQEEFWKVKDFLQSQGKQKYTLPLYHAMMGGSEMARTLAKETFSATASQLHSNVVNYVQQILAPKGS
The experiment in a line: Competitive inhibition of aminopeptidase B or arginyl aminopeptidase purified from rat liver; Ki value reporting the slope effect(Kis). In short, it runs like this:
(§1)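 Arginyl aminopeptidase purified from rat liver. Substrate L-arginine p-nitroanilide in 0.10 M PIPES, pH 7.0, with 0.20 M NaCl and 1 mM DTT, at 25 °C. Initial velocities read as p-nitroaniline release at 405 nm (E = 9620 L/mol·cm). Slow-binding inhibitors preincubated 15 min with enzyme before substrate was added; others started by adding enzyme.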

For another test, the target named is T2, Renin (Homo sapiens, UniProt P00797).
T2 sequence (P00797 whole entry): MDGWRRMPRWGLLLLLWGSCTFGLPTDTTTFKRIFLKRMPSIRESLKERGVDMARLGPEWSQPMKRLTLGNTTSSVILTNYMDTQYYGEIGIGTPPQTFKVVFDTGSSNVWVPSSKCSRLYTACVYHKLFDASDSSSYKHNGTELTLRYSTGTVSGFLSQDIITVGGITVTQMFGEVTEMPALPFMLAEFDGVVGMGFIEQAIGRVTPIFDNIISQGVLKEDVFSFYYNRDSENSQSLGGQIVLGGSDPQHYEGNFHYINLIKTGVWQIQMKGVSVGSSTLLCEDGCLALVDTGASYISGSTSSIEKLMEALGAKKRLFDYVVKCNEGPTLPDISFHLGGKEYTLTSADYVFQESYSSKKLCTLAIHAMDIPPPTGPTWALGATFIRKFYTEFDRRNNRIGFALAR
The experiment in a line: Inhibition of enzyme renin.

The target of test [2] is T1, Aminopeptidase B. Nature of the test: Competitive inhibition of aminopeptidase B or arginyl aminopeptidase purified from rat liver. In short, it runs like this: as §1
The target of test [3] is T1, Aminopeptidase B. Nature of the test: (§2) Inhibition of aminopeptidase B or arginyl aminopeptidase purified from rat liver. The format is tissue-based. The essentials:
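Initial rates taken as p-nitroaniline release at 405 nm. Slow-binding inhibitors were preincubated with enzyme 15 min before substrate was added; others were started with enzyme.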

Test [4] has as its target T1, Aminopeptidase B. The test is described as §2. The essentials: as §1
In test [5] the target is T1, Aminopeptidase B. The experiment in a line: Non-competitive inhibition of aminopeptidase B or arginyl aminopeptidase purified from rat liver; Ki value reporting the Kid. The essentials:
as §1

Test [6] deals with T1, Aminopeptidase B. The experiment in a line: Non-competitive inhibition of aminopeptidase B or arginyl aminopeptidase purified from rat liver; Ki value reporting the intercept effect(Kii). In short, it runs like this: as §1
Test [7] addresses T1, Aminopeptidase B. The experiment in a line: Non-competitive inhibition of aminopeptidase B or arginyl aminopeptidase purified from rat liver; Ki value reporting the slope effect(Kis). The essentials: as §1
The target in a further test is Pancreatic elastase (Sus scrofa, UniProt P08419+P00772). Nature of the test: Inhibition of porcine pancreatic elastase. It is filed as protein assay.

Broadly, the Ki is the dissociation constant of the complex between target and ligand, obtained from inhibition or displacement. High values mean a looser hold on the target, low ones a stronger hold on the target. For `CC(C)C[C@H](N)C(=O)CC(Cc1ccccc1)C(=O)O` (stereo partly specified), the Ki on Aminopeptidase B [1] is 0.17 µM.

As to `CC(C)C[C@H](CN[C@H](CC(C)C)C(=O)N[C@H](C(=O)N[C@@H](Cc1ccc(O)cc1)C(=O)O)C(C)C)NC(=O)C(Cc1c[nH]cn1)NC(=O)[C@H](Cc1ccccc1)NC(=O)[C@@H]1CCCN1C(=O)C(N)Cc1c[nH]cn1` (stereo in doubt), the Ki at Renin was determined as 1 µM.

Molecule `NCCCC[C@H](N)C(=O)CC(Cc1ccccc1)C(=O)O` (stereo partly specified) came in with a Ki at Aminopeptidase B [1] of 0.004 µM.

At Aminopeptidase B [1], `CC(C)C[C@@H](N)C(=O)CC(Cc1ccccc1)C(=O)O` (stereo partly specified) registered an inhibition constant (Ki) of 0.77 µM.

Broadly, the IC50 is the concentration at which inhibition is half-maximal. At Aminopeptidase B [2], `CC(C)CCNC(=O)[C@@H](NC(=O)[C@H](C)CC(=O)[C@@H](N)CC(C)C)C(C)C` gave an IC50 of more than 400 µM.

The molecule `NC(N)=NCCC[C@H](N)C(=O)C[C@@H](Cc1ccccc1)C(=O)O` displayed a Ki at Aminopeptidase B [3] of 0.0025 µM.

`CC(C)CCNC(=O)C(NC(=O)C(Cc1ccccc1)CC(O)C(N)CC(C)C)C(C)C` (stereo unspecified) yielded an IC50 against Aminopeptidase B [4] of more than 600 µM.

At Aminopeptidase B [1], `CC(C)CCNC(=O)[C@@H](NC(=O)[C@H](CC(=O)[C@@H](N)CC(C)C)Cc1ccccc1)C(C)C` gave a Ki of 36 µM.

As for `CC(CC(=O)[C@@H](N)CCCCN)C(=O)O` (stereo partly specified), the Ki on Aminopeptidase B [1] worked out at 2 µM.

Consider `CC(C)CC(N)C(=O)CC(C)C(=O)O` (stereo unspecified), for which affinity on Aminopeptidase B [1] was put at a Ki of 130 µM.

Consider `N=C(N)NCCC[C@H](N)C(=O)C[C@@H](Cc1ccc(O)cc1)C(=O)O`, for which the Ki on Aminopeptidase B [3] came out at 0.00084 µM.

Regarding `CC(C)C[C@H](NC(=O)[C@@H](O)[C@H](N)Cc1ccccc1)C(=O)O` [UBENIMEX], the Ki at Aminopeptidase B [3] amounted to 0.014 µM.

For the molecule `CC(CC(=O)[C@@H](N)CCCCN)C(=O)NC(Cc1ccccc1)C(=O)O` (stereo partly specified), the results for the Ki on Aminopeptidase B [5], on Aminopeptidase B [6] and at Aminopeptidase B [7] were 2.8 µM, 2 µM and 8.8 µM, respectively.

Molecule `COC(=O)CCC(=O)C(C)NC(=O)c1ccccc1` (stereo unspecified) registered a Ki on Pancreatic elastase of 4200 µM.
